In the experiment the target is T1, Endothelin-1 receptor (Sus scrofa, UniProt Q29010).
T1 sequence (Q29010 whole entry): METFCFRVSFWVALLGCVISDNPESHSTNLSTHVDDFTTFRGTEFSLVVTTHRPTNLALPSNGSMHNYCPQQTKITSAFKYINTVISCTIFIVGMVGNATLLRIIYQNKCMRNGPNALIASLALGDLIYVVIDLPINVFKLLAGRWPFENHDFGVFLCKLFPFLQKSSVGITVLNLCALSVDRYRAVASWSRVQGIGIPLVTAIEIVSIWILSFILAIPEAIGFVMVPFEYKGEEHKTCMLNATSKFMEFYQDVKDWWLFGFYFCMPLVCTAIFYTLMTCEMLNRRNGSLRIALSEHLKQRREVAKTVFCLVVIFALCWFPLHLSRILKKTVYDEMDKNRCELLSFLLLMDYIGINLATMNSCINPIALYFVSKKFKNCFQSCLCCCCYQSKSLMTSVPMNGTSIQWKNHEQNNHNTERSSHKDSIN
Put plainly: Tested for the competitive binding versus [125I]- ET-1 determined in porcine cardiac ventricular membrane for Endothelin A receptor. An outline of the steps: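 Membranes (porcine cardiac ventricle at 12 μg/mL for ETA; bovine cerebrum at 150 μg/mL for ETB) in pH 7.2 Tris/EGTA/Mg acetate/0.1% BSA buffer with protease inhibitors. Incubated with 100 pM [125I]ET-1 and varied compound for 1 h at 25 °C, then filtered and counted by gamma counter. IC50 given as mean ± SEM of ≥3 determinations.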

For `CC[C@H](C)[C@H](NC(=O)[C@H](CC1CCCCC1)NC(=O)[C@@H](NC(=O)[C@H](CC(C)C)NC(=O)[C@H](Cc1c[nH]cn1)NC(=O)[C@@H]1CSSC[C@H](N)C(=O)N[C@@H](CO)C(=O)N[C@H]2CSSC[C@H](NC(=O)[C@H](CCC(=O)O)NC(=O)[C@H](CCCCN)NC(=O)[C@H](CC(=O)O)NC(=O)[C@H](CCSC)NC(=O)[C@H](CC(C)C)NC(=O)[C@H](CO)NC(=O)[C@H](CO)NC2=O)C(=O)N[C@@H](C(C)C)C(=O)N[C@@H](Cc2ccc(O)cc2)C(=O)N[C@@H](Cc2ccccc2)C(=O)N1)[C@@H](C)O)C(=O)N[C@@H](Cc1c[nH]c2ccccc12)C(=O)O`, the IC50 – broadly, the concentration needed to halve the response being measured – was determined as 0.7 nM.

For the origin of these results see BindingDB's records for doi:10.1021/jm00077a013 (Takeda Chemical Industries, 1994).
